The record followed here is ChEMBL document CHEMBL1135915, “Structure-activity relationships in 1,4-benzodioxan-related compounds. 7. Selectivity of 4-phenylchroman analogues for alpha(1)-adrenoreceptor subtypes” (J Med Chem, 2002).

For test [1], the target named is T1, 5-hydroxytryptamine receptor 1A (Homo sapiens, UniProt P08908).
T1 sequence (P08908 whole entry): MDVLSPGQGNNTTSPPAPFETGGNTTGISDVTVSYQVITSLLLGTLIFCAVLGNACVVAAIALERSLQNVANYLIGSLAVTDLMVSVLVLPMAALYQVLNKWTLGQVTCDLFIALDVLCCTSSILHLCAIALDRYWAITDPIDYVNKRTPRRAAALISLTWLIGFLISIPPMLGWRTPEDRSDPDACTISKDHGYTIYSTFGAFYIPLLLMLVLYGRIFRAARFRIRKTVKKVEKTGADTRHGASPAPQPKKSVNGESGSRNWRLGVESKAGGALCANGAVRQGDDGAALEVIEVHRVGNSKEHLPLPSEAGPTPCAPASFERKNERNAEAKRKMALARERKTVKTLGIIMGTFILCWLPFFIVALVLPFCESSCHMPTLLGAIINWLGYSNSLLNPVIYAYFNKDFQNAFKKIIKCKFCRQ
Kind of test: Affinity constant on HeLa cells expressing Human recombinant 5-hydroxytryptamine receptor 1A.

Test [2] addresses T2, Alpha-1B adrenergic receptor (Homo sapiens, UniProt P35368).
T2 sequence (P35368 whole entry): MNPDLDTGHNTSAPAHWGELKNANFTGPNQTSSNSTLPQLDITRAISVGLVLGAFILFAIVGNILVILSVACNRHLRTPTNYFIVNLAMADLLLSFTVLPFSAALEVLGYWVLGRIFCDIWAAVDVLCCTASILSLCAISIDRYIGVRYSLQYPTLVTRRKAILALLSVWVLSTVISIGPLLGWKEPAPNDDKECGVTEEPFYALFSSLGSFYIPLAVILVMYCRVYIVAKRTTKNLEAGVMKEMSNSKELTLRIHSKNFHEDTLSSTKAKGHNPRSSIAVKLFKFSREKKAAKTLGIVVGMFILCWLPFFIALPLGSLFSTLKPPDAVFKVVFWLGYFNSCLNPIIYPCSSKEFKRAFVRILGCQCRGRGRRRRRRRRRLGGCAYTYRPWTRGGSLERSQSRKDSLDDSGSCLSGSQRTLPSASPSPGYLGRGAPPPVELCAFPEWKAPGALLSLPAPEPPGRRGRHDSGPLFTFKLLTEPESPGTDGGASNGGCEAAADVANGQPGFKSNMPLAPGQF
Kind of test: Affinity constant on CHO cells expressing Human recombinant Alpha-1B adrenergic receptor. It is filed as cell-based.

Test [3] concerns the target T3, Alpha-1A adrenergic receptor (Rattus norvegicus, UniProt P43140).
T3 sequence (P43140 whole entry): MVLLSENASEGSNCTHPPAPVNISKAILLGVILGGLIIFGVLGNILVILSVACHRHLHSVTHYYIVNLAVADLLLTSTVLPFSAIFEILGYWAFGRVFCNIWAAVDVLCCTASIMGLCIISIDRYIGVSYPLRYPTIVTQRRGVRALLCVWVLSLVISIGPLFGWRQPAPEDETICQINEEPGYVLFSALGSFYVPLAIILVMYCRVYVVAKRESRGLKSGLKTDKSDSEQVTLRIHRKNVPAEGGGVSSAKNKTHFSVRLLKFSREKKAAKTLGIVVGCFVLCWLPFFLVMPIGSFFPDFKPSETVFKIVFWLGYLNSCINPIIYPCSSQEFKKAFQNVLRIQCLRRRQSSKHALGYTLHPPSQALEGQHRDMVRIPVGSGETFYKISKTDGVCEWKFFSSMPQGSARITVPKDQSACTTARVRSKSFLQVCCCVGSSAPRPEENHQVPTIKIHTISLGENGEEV
Kind of test: Antagonistic affinity tested against isolated Rat Prostate Alpha-1A adrenergic receptor. The format is functional. To be noted: read-out: pA2 (converted). In a few lines: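 Prostate strips from male Wistar rats (275-300 g), 2 g tension in modified Krebs at 37 °C, 95% O2/5% CO2, pH 7.4, primed with 1.0 µM (-)-noradrenaline. After 90 min wash, a cumulative noradrenaline curve was run, then a second after 30 min antagonist equilibration. Single antagonist concentration in the range 0.01-1 µM; pKB by van Rossum.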

Test [4] deals with T3, Alpha-1A adrenergic receptor. In words: Antagonistic affinity tested against isolated Rat Prostatic Vas Deferens Alpha-1A adrenergic receptor. It is filed as functional, tissue-based. The following applies: read-out: pA2 (converted).
For test [5], the target named is T4, Alpha-1A adrenergic receptor (Homo sapiens, UniProt P35348).
T4 sequence (P35348 whole entry): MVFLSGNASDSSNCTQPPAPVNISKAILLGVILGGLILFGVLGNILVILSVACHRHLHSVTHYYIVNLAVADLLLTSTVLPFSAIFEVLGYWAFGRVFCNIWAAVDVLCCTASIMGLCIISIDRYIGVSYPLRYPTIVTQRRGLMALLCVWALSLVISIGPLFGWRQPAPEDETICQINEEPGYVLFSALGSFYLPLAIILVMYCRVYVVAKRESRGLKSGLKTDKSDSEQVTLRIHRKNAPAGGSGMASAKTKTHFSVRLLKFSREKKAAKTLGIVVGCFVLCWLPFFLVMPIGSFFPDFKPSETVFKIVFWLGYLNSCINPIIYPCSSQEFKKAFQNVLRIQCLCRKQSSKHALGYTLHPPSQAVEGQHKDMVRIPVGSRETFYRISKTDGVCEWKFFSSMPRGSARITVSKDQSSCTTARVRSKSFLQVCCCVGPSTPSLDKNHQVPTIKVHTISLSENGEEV
In words: Affinity constant on CHO cells expressing Human recombinant Alpha-1A adrenergic receptor. The format is cell-based.

In test [6] the target is T5, Alpha-1D adrenergic receptor (Homo sapiens, UniProt P25100).
T5 sequence (P25100 whole entry): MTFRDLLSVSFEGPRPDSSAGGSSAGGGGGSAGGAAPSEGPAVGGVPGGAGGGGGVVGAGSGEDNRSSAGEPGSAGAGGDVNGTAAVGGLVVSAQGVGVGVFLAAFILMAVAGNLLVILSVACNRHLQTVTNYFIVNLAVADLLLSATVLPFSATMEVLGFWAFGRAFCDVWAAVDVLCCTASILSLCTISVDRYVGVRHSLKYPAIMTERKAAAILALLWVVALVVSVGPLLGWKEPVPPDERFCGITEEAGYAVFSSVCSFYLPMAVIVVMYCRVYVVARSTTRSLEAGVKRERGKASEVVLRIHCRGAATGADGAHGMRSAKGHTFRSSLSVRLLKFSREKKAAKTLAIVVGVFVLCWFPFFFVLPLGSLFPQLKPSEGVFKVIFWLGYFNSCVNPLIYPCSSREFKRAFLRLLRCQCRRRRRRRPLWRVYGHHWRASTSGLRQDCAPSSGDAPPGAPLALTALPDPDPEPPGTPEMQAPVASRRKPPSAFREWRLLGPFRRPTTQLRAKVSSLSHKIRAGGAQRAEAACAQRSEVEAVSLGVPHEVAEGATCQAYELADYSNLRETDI
In words: Affinity constant on CHO cells expressing Human recombinant Alpha-1D adrenergic receptor. The format is cell-based.

The target of test [7] is T6, Alpha-1B adrenergic receptor (Rattus norvegicus, UniProt P15823).
T6 sequence (P15823 whole entry): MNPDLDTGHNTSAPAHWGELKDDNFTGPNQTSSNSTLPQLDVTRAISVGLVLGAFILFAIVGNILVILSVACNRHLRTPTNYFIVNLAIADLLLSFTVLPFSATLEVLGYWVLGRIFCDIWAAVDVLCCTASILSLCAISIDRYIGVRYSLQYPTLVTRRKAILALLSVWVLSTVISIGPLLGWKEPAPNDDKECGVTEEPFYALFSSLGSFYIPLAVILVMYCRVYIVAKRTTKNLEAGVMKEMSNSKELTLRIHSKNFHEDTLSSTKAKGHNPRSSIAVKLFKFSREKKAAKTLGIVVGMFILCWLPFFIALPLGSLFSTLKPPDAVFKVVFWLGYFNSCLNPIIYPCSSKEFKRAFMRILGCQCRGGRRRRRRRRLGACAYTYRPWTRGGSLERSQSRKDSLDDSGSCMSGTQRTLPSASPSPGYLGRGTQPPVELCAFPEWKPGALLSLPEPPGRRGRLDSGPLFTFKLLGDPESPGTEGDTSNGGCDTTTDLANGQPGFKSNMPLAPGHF
In words: Antagonistic affinity tested against isolated Rat Spleen Alpha-1B adrenergic receptor. It is filed as functional. The following applies: read-out: pA2 (converted). In short, it runs like this: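 Rat spleen strips, 1 g resting tension, in Krebs with 4.0 µM propranolol and 0.01 mM K2EDTA, equilibrated 2 h. Cumulative isometric (-)-phenylephrine curves at 30 min intervals; the second served as control.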

Test [8] addresses T7, Alpha-1D adrenergic receptor (Rattus norvegicus, UniProt P23944).
T7 sequence (P23944 whole entry): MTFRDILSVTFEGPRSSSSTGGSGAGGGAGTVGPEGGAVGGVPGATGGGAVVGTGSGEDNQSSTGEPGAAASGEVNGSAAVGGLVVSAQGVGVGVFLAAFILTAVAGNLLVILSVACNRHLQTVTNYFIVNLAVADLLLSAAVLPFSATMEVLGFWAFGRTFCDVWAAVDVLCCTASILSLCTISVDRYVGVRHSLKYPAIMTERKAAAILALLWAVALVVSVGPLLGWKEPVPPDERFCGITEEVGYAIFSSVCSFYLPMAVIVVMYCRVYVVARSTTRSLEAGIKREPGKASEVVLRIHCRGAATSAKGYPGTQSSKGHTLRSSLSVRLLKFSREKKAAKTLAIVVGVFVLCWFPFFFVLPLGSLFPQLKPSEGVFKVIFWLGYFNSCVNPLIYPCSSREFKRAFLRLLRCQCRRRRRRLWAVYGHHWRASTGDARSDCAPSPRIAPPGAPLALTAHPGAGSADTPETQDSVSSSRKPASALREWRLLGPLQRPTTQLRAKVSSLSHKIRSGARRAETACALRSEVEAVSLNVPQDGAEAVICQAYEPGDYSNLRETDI
Kind of test: Antagonistic affinity tested against isolated Rat Thoracic Aorta Alpha-1D adrenergic receptor. To be noted: read-out: pA2 (converted). It is filed as functional, tissue-based.

The structures appear in SMILES notation.

Take `COc1cccc(OC)c1OCCNCC1CC(c2ccccc2)c2ccccc2C1=O` (stereo not drawn): the Ki in test [1] was 11 nM; in test [2] it was 1.23 nM; in test [5] it was 0.251 nM; in test [6] it was 0.182 nM. Besides, the Kb in test [3] was 0.347 nM; in test [4] it was 0.447 nM; in test [7], 26.3 nM; in test [8], 2 nM.
Consider `COc1ccccc1N1CCN(CCN2C(=O)CC3(CCCC3)CC2=O)CC1` [BMY-7378], for which the Ki was 0.372 nM in test [1] and 708 nM in test [2]. In addition, the Kb in test [7] is 33.1 nM.
With `COc1cccc(OC)c1OCCNCC1Cc2ccccc2C(c2ccccc2)C1` (stereo not drawn), the Ki is 6.31 nM in test [1], 12.3 nM in test [2], 0.513 nM in test [5] and 17 nM in test [6]. Further, the Kb in test [3] is 288 nM; in test [4], 178 nM; in test [7], 110 nM; in test [8], 91.2 nM.
Regarding `COc1cccc(OC)c1OCCNC[C@@H]1Oc2ccccc2O[C@H]1c1ccccc1`, the Kb is 5.89 nM in test [3], 5.75 nM in test [4], 2510 nM in test [7] and 32.4 nM in test [8].
Take `COc1cccc(OC)c1OCCNCC1CC(c2ccccc2)c2ccccc2S1` (stereo not drawn): the Ki is 15.1 nM in test [1], 1.15 nM in test [2], 0.0891 nM in test [5] and 0.437 nM in test [6]. Also, the Kb in test [3] is 4.9 nM; in test [4], 6.17 nM; in test [7] it was 155 nM; in test [8], 17.4 nM.
`COc1cccc(OC)c1OCCNCC1COc2ccccc2O1` (stereo not drawn): the results for the Kb in test [3], in test [4] and in test [8] were 0.537 nM, 0.309 nM and 1.58 nM, respectively.
On to `COc1cccc(OC)c1OCCNCCOc1ccccc1Cc1ccccc1`, for which the Ki was 10.7 nM in test [1], 2.82 nM in test [2], 0.398 nM in test [5] and 3.63 nM in test [6]. The Kb in test [3] is 33.9 nM; in test [4], 58.9 nM; in test [7], 67.6 nM; in test [8], 16.6 nM.
For the compound `COc1cccc(OC)c1OCCNC[C@H]1C[C@H](c2ccccc2)c2ccccc2S1`, the Ki in test [1] was 10.2 nM; in test [2], 27.5 nM; in test [5] it was 2.34 nM; in test [6] it was 22.9 nM. Besides, the Kb in test [3] is 107 nM; in test [4], 209 nM; in test [7], 302 nM; in test [8], 61.7 nM.
In the case of `COc1cccc(OC)c1OCCNC[C@@H]1C[C@H](c2ccccc2)c2ccccc2O1`, the Ki in test [1] is 6.46 nM; in test [2], 0.0398 nM; in test [5], 0.0501 nM; in test [6], 0.0891 nM. Also, the Kb in test [3] is 1.12 nM; in test [4] it was 1.32 nM; in test [7] it was 28.8 nM; in test [8], 0.275 nM.

One may read the Ki as the equilibrium dissociation constant of an inhibitor or competing ligand from its target.
